From ChEMBL document CHEMBL1932971, “Synthesis of uriedo and thiouriedo derivatives of peptide conjugated heterocycles - A new class of promising antimicrobials” (2012)
In brackets after ≈: the same amount, converted by molar mass. Numbered stars: 1 amine (or outer) side, 2 acyl side, 3 side chain; on linkers, the order of the positions; unused ones are H or OH. Peptide text beside a SMILES is read from it. * marks the point of attachment. Piperazinyl(4-(2,3-Cl2Ph)) = Clc1cccc(N2CCN(*)CC2)c1Cl; Thiocarbamoyl(N-4-ClPh) = S=C(Nc1ccc(Cl)cc1)*; Thiocarbamoyl(4-MeOPh) = COc1ccc(NC(=S)*)cc1; Thiocarbamoyl(N-2-FPh) = Fc1ccccc1NC(=S)*; X1 = Fc1ccc2c(C3CCN(*)CC3)noc2c1; NH(2-F-phenyl) = Fc1ccccc1N*; CO = O=C([*:1])[*:2]; OcHex = C1CCC(O*)CC1

How the values were obtained:
Type in all cases: functional
Escherichia coli [1] = assay: Antibacterial activity against Escherichia coli at 30 ug/ml after 24 hrs by agar well diffusion method; conditions: read-out: DIZ
Summary of the method: (§1)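 Agar well diffusion. Inocula were grown in nutrient broth at 37 °C for 24 h, then subcultured in nutrient broth at room temperature. Compounds were made as a 1 mg/mL DMSO stock and diluted to 30 µg/mL final. Nutrient agar plates were spread-inoculated and 6 mm wells each got 0.1 mL. Controls were amoxicillin (reference) and DMSO (negative). Incubation was 24 h at 37 °C. Inhibition zone was measured in mm as the mean of three determinations.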

Xanthomonas oryzae [2] = assay: Antibacterial activity against Xanthomonas oryzae at 30 ug/ml after 24 hrs by agar well diffusion method; conditions: read-out: DIZ
Klebsiella pneumoniae [3] = assay: Antibacterial activity against Klebsiella pneumoniae at 30 ug/ml after 24 hrs by agar well diffusion method; conditions: read-out: DIZ; summary of the method: as §1
Staphylococcus aureus [4] = assay: Antibacterial activity against coagulase-positive Staphylococcus aureus at 30 ug/ml after 24 hrs by agar well diffusion method; conditions: read-out: DIZ; summary of the method: as §1
Aspergillus niger [5] = assay: Antifungal activity against Aspergillus niger at 30 ug/ml after 72 hrs by agar well diffusion method; conditions: read-out: DIZ
Summary of the method: (§2)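 Fungal well diffusion. Inocula were subcultured in nutrient broth for one day, then spread on solidified medium. Compounds were made as a 1 mg/mL DMSO stock and diluted to 30 µg/mL final. Each 6 mm well got 0.1 mL. Controls were bavistin (reference) and DMSO (negative). Plates stood for 3 days at room temperature. Inhibition zone was measured in mm as the mean of three determinations.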

Aspergillus flavus [6] = assay: Antifungal activity against Aspergillus flavus at 30 ug/ml after 72 hrs by agar well diffusion method; conditions: read-out: DIZ; summary of the method: as §2
Fusarium oxysporum [7] = assay: Antifungal activity against Fusarium oxysporum at 30 ug/ml after 72 hrs by agar well diffusion method; conditions: read-out: DIZ; summary of the method: as §2
Aspergillus niger [8] = assay: Antifungal activity against Aspergillus niger after 72 hrs by microdilution method
Aspergillus flavus [9] = assay: Antifungal activity against Aspergillus flavus after 72 hrs by microdilution method
Fusarium oxysporum [10] = assay: Antifungal activity against Fusarium oxysporum after 72 hrs by microdilution method
Aspergillus niger [11] = assay: Ratio of bavistin MIC to compound MIC for Aspergillus niger after 72 hrs by microdilution method
Aspergillus flavus [12] = assay: Ratio of bavistin MIC to compound MIC for Aspergillus flavus after 72 hrs by microdilution method
Fusarium oxysporum [13] = assay: Ratio of bavistin MIC to compound MIC for Fusarium oxysporum after 72 hrs by microdilution method
Escherichia coli [14] = assay: Antibacterial activity against Escherichia coli after 24 hrs by microdilution method
Xanthomonas oryzae [15] = assay: Antibacterial activity against Xanthomonas oryzae after 24 hrs by microdilution method
Klebsiella pneumoniae [16] = assay: Antibacterial activity against Klebsiella pneumoniae after 24 hrs by microdilution method
Staphylococcus aureus [17] = assay: Antibacterial activity against coagulase-positive Staphylococcus aureus after 24 hrs by microdilution method

Structure (SMILES) | zone of inhibition at 30 µg/mL (Escherichia coli [1]) | zone of inhibition at 30 µg/mL (Xanthomonas oryzae [2]) | zone of inhibition at 30 µg/mL (Klebsiella pneumoniae [3]) | zone of inhibition at 30 µg/mL (Staphylococcus aureus [4]) | zone of inhibition at 30 µg/mL (Aspergillus niger [5]) | zone of inhibition at 30 µg/mL (Aspergillus flavus [6]) | zone of inhibition at 30 µg/mL (Fusarium oxysporum [7]) | MIC (Aspergillus niger [8]) | MIC (Aspergillus flavus [9]) | MIC (Fusarium oxysporum [10]) | Ratio (Aspergillus niger [11]) | Ratio (Aspergillus flavus [12]) | Ratio (Fusarium oxysporum [13]) | MIC (Escherichia coli [14]) | MIC (Xanthomonas oryzae [15]) | MIC (Klebsiella pneumoniae [16]) | MIC (Staphylococcus aureus [17])
COc1ccc(NC(=S)NCC(=O)N[C@@H](CCC(=O)OC2CCCCC2)C(=O)NCC(=O)N[C@@H](Cc2ccccc2)C(=O)N2CCC[C@H]2C(=O)NCC(=O)N[C@H](C(=O)NCC(=O)N[C@H](C(=O)N2CCC[C@H]2C(=O)NCC(=O)N[C@H](C(=O)NCC(=O)N[C@H](C(=O)N2CCC[C@H]2C(=O)NCC(=O)N[C@H](C(=O)NCC(=O)N[C@H](C(=O)N2CCC[C@H]2C(=O)NCC(=O)N[C@@H](Cc2ccccc2)C(=O)NCC(=O)N[C@@H](Cc2ccccc2)C(=O)N2CCC[C@H]2C(=O)NCC(=O)N[C@@H](Cc2ccccc2)C(=O)NCC(=O)N[C@@H](Cc2ccccc2)C(=O)N2CCC[C@H]2C(=O)N2CCC(c3noc4cc(F)ccc34)CC2)C(C)C)C(C)C)C(C)C)C(C)C)C(C)C)C(C)C)cc1 ({Thiocarbamoyl(4-MeOPh)}-GE(OcHex)GFPGVGVPGVGVPGVGVPGFGFPGFGFP-X1) | 17 mm | 14 mm | 16 mm | 15 mm | 43 mm | 38 mm | 39 mm | 2 mg/L (≈ 0.626 µM) | 2 mg/L (≈ 0.626 µM) | 2 mg/L (≈ 0.626 µM) | 10 | 10 | 10 |  |  |  | 
COc1ccc(NC(=S)NCC(=O)N[C@@H](CCC(=O)OC2CCCCC2)C(=O)NCC(=O)N[C@@H](Cc2ccccc2)C(=O)N2CCC[C@H]2C(=O)NCC(=O)N[C@H](C(=O)NCC(=O)N[C@H](C(=O)N2CCC[C@H]2C(=O)NCC(=O)N[C@H](C(=O)NCC(=O)N[C@@H](Cc2ccccc2)C(=O)N2CCC[C@H]2C(=O)NCC(=O)N[C@@H](Cc2ccccc2)C(=O)NCC(=O)N[C@@H](Cc2ccccc2)C(=O)N2CCC[C@H]2C(=O)NCC(=O)N[C@H](C(=O)NCC(=O)N[C@H](C(=O)N2CCC[C@H]2C(=O)NCC(=O)N[C@H](C(=O)NCC(=O)N[C@@H](Cc2ccccc2)C(=O)N2CCC[C@H]2C(=O)N2CCN(c3cccc(Cl)c3Cl)CC2)C(C)C)C(C)C)C(C)C)C(C)C)C(C)C)C(C)C)cc1 ({Thiocarbamoyl(4-MeOPh)}-GE(OcHex)GFPGVGVPGVGFPGFGFPGVGVPGVGFP-{Piperazinyl(4-(2,3-Cl2Ph))}) | 15 mm | 13 mm | 15 mm | 14 mm | 42 mm | 37 mm | 38 mm | 2.75 mg/L (≈ 0.858 µM) | 2.75 mg/L (≈ 0.858 µM) | 3.25 mg/L (≈ 1.01 µM) | 10 | 10 | 10 |  |  |  | 
CC(C)[C@H](NC(=O)CNC(=O)[C@@H]1CCCN1C(=O)[C@H](Cc1ccccc1)NC(=O)CNC(=O)[C@H](CCC(=O)OC1CCCCC1)NC(=O)CNC(=S)Nc1ccc(Cl)cc1)C(=O)NCC(=O)N[C@H](C(=O)N1CCC[C@H]1C(=O)NCC(=O)N[C@H](C(=O)NCC(=O)N[C@H](C(=O)N1CCC[C@H]1C(=O)NCC(=O)N[C@H](C(=O)NCC(=O)N[C@H](C(=O)N1CCC[C@H]1C(=O)NCC(=O)N[C@@H](Cc1ccccc1)C(=O)NCC(=O)N[C@@H](Cc1ccccc1)C(=O)N1CCC[C@H]1C(=O)NCC(=O)N[C@@H](Cc1ccccc1)C(=O)NCC(=O)N[C@@H](Cc1ccccc1)C(=O)N1CCC[C@H]1C(=O)N1CCC(c2noc3cc(F)ccc23)CC1)C(C)C)C(C)C)C(C)C)C(C)C)C(C)C ({Thiocarbamoyl(N-4-ClPh)}-GE(OcHex)GFPGVGVPGVGVPGVGVPGFGFPGFGFP-X1) | 21 mm | 17 mm | 19 mm | 17 mm | 45 mm | 40 mm | 41 mm | 1.75 mg/L (≈ 0.547 µM) | 1.75 mg/L (≈ 0.547 µM) | 2.5 mg/L (≈ 0.781 µM) | 10 | 10 | 10 |  |  |  | 
CC(C)[C@H](NC(=O)CNC(=S)Nc1ccccc1F)C(=O)NCC(=O)N[C@H](C(=O)N1CCC[C@H]1C(=O)N1CCC(c2noc3cc(F)ccc23)CC1)C(C)C ({Thiocarbamoyl(N-2-FPh)}-GVGVP-X1) | 35 mm | 36 mm | 35 mm | 31 mm | 37 mm | 33 mm | 35 mm | 4.75 mg/L (≈ 6.07 µM) | 5.5 mg/L (≈ 7.03 µM) | 6.75 mg/L (≈ 8.62 µM) |  |  |  | 7.25 mg/L (≈ 9.26 µM) | 6.25 mg/L (≈ 7.98 µM) | 5 mg/L (≈ 6.39 µM) | 6.25 mg/L (≈ 7.98 µM)
O=C(CNC(=O)Nc1ccccc1F)N[C@@H](Cc1ccccc1)C(=O)NCC(=O)N[C@@H](Cc1ccccc1)C(=O)N1CCC[C@H]1C(=O)N1CCC(c2noc3cc(F)ccc23)CC1 ({NH(2-F-phenyl)-CO}-GFGFP-X1) | 39 mm | 40 mm | 36 mm | 34 mm | 40 mm | 35 mm | 39 mm | 3.25 mg/L (≈ 3.77 µM) | 4.75 mg/L (≈ 5.5 µM) | 4.25 mg/L (≈ 4.93 µM) |  |  |  | 5 mg/L (≈ 5.79 µM) | 5 mg/L (≈ 5.79 µM) | 3.25 mg/L (≈ 3.77 µM) | 4.25 mg/L (≈ 4.93 µM)
CC(C)[C@H](NC(=O)CNC(=S)Nc1ccc(Cl)cc1)C(=O)NCC(=O)N[C@H](C(=O)N1CCC[C@H]1C(=O)N1CCC(c2noc3cc(F)ccc23)CC1)C(C)C ({Thiocarbamoyl(N-4-ClPh)}-GVGVP-X1) | 31 mm | 32 mm | 30 mm | 28 mm | 34 mm | 30 mm | 31 mm | 6 mg/L (≈ 7.51 µM) | 6.75 mg/L (≈ 8.44 µM) | 8 mg/L (≈ 10 µM) |  |  |  | 8.75 mg/L (≈ 10.9 µM) | 8 mg/L (≈ 10 µM) | 6.5 mg/L (≈ 8.13 µM) | 8 mg/L (≈ 10 µM)
O=C(CNC(=O)Nc1ccccc1F)NCC(=O)N[C@@H](Cc1ccccc1)C(=O)N1CCC[C@H]1C(=O)N1CCC(c2noc3cc(F)ccc23)CC1 ({NH(2-F-phenyl)-CO}-GGFP-X1) | 31 mm | 29 mm | 27 mm | 25 mm | 34 mm | 29 mm | 31 mm | 9 mg/L (≈ 12.6 µM) | 13 mg/L (≈ 18.2 µM) | 14 mg/L (≈ 19.6 µM) |  |  |  | 12 mg/L (≈ 16.8 µM) | 9 mg/L (≈ 12.6 µM) | 9 mg/L (≈ 12.6 µM) | 11 mg/L (≈ 15.4 µM)
O=C(CNC(=S)Nc1ccc(Cl)cc1)N[C@@H](Cc1ccccc1)C(=O)NCC(=O)N[C@@H](Cc1ccccc1)C(=O)N1CCC[C@H]1C(=O)N1CCC(c2noc3cc(F)ccc23)CC1 ({Thiocarbamoyl(N-4-ClPh)}-GFGFP-X1) | 35 mm | 36 mm | 34 mm | 32 mm | 39 mm | 32 mm | 36 mm | 4.5 mg/L (≈ 5.03 µM) | 6 mg/L (≈ 6.7 µM) | 5.75 mg/L (≈ 6.42 µM) |  |  |  | 6 mg/L (≈ 6.7 µM) | 6.25 mg/L (≈ 6.98 µM) | 4.5 mg/L (≈ 5.03 µM) | 5.75 mg/L (≈ 6.42 µM)
O=C(CNC(=O)Nc1ccccc1F)N[C@@H](Cc1ccccc1)C(=O)NCC(=O)N[C@@H](Cc1ccccc1)C(=O)N1CCC[C@H]1C(=O)N1CCN(c2cccc(Cl)c2Cl)CC1 ({NH(2-F-phenyl)-CO}-GFGFP-{Piperazinyl(4-(2,3-Cl2Ph))}) | 37 mm | 38 mm | 35 mm | 33 mm | 39 mm | 34 mm | 34 mm | 4 mg/L (≈ 4.58 µM) | 5.25 mg/L (≈ 6.01 µM) | 5 mg/L (≈ 5.72 µM) |  |  |  | 5.5 mg/L (≈ 6.29 µM) | 5.75 mg/L (≈ 6.58 µM) | 4 mg/L (≈ 4.58 µM) | 5 mg/L (≈ 5.72 µM)
O=C(CNC(=S)Nc1ccccc1F)N[C@@H](Cc1ccccc1)C(=O)NCC(=O)N[C@@H](Cc1ccccc1)C(=O)N1CCC[C@H]1C(=O)N1CCC(c2noc3cc(F)ccc23)CC1 ({Thiocarbamoyl(N-2-FPh)}-GFGFP-X1) | 41 mm | 41 mm | 37 mm | 36 mm | 41 mm | 36 mm | 40 mm | 3 mg/L (≈ 3.41 µM) | 4.5 mg/L (≈ 5.12 µM) | 4 mg/L (≈ 4.55 µM) |  |  |  | 4.75 mg/L (≈ 5.4 µM) | 4.75 mg/L (≈ 5.4 µM) | 3 mg/L (≈ 3.41 µM) | 4 mg/L (≈ 4.55 µM)
O=C(CNC(=S)Nc1ccccc1F)NCC(=O)N[C@@H](Cc1ccccc1)C(=O)N1CCC[C@H]1C(=O)N1CCC(c2noc3cc(F)ccc23)CC1 ({Thiocarbamoyl(N-2-FPh)}-GGFP-X1) | 32 mm | 30 mm | 28 mm | 26 mm | 35 mm | 30 mm | 32 mm | 8.5 mg/L (≈ 11.6 µM) | 12.2 mg/L (≈ 16.7 µM) | 13.2 mg/L (≈ 18.1 µM) |  |  |  | 11.5 mg/L (≈ 15.7 µM) | 8.5 mg/L (≈ 11.6 µM) | 8.25 mg/L (≈ 11.3 µM) | 10.2 mg/L (≈ 14 µM)
